For data set [1], the target named is T1, Decaprenylphosphoryl-beta-D-ribose oxidase (Mycobacterium tuberculosis (strain ATCC 25618 / H37Rv)) (UniProt P9WJF1).
T1 sequence (whole entry): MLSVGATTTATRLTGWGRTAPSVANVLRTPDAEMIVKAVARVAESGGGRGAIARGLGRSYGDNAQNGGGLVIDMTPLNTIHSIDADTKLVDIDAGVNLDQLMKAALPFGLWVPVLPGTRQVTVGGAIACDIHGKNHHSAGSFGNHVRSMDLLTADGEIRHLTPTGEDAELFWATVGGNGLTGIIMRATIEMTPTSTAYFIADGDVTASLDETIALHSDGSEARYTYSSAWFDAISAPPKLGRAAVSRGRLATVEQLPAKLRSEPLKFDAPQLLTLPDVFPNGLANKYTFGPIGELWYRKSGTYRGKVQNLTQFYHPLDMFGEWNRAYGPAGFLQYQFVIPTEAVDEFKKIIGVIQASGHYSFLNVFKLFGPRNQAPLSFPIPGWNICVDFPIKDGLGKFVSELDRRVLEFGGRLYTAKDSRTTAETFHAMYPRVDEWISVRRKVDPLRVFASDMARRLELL
Description: Inhibition of Mycobacterium tuberculosis H37Rv DprE1 assessed as increase in trehalose monomycolates at 100 x MIC incubated for 24 hrs using [14C]acetate by TLC based metabolic labelling assay relative to control. In short, it runs like this: (§1)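 M. tuberculosis H37Rv cultures labelled with [14C]acetate for 24 h. […] Lipids extracted and resolved by TLC, with TDM/TMM compared to untreated control cells. BTZ043 and PBTZ169 served as control inhibitors.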

Data set [2] addresses T1, Decaprenylphosphoryl-beta-D-ribose oxidase (Mycobacterium tuberculosis (strain ATCC 25618 / H37Rv)). As to the kind of experiment: Binding affinity to trypsin digested Mycobacterium tuberculosis DprE1 protein assessed as Cys387 adduct formation with 387-CVDFP-391 sequence at 300 uM by measuring retention time by LC/MS analysis.
The target is the same in data set [3]. Description: Covalent binding affinity to Mycobacterium tuberculosis DprE1 assessed as adduct formation by measuring 490 Da shift increase in molecular weight at 100 uM by Mass spectrometry analysis.
Data set [4] shares this target. Description: Inhibition of Mycobacterium tuberculosis H37Rv DprE1 assessed as increase in trehalose monomycolates at 10 x MIC preincubated for 24 hrs using [14C]acetate by TLC based metabolic labelling assay relative to control. The gist of the method: as §1
In data set [5] the test system is Mycobacterium tuberculosis. As to the kind of experiment: Antimycobacterial activity against Mycobacterium tuberculosis H37Rv ATCC 25618 assessed as inhibition of visible bacterial growth by MABA assay. The format is functional. In short, it runs like this:
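Inoculum adjusted to 1.0 McFarland, diluted 1:20 in Middlebrook 7H9 with 10% OADC and 0.2% glycerol. Compounds taken from 1.0 mg/mL DMSO stocks and serially diluted two-fold. Microplate alamar blue read-out: blue to pink marks growth, colours recorded after 24 h. MIC taken as the lowest concentration giving no colour change. PBTZ169 served as positive control.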

The nature of data set [6]: Half life of the compound in PBS assessed as parent compound remaining by HPLC analysis. The data set is classed as physicochemical.
For data set [7], the target named is T2, Decaprenylphosphoryl-beta-D-ribose oxidase (Mycobacterium tuberculosis (strain ATCC 25618 / H37Rv), UniProt P9WJF1).
T2 sequence (P9WJF1 whole entry): T1 sequence (whole entry)
As to the kind of experiment: Inhibition of Mycobacterium tuberculosis DprE1 expressed in Escherichia coli BL21 (DE3) cells assessed as formation of resorufin using FPR as substrate by Amplex Red hydrogen/peroxidase coupled assay.

The target of data set [8] is T1, Decaprenylphosphoryl-beta-D-ribose oxidase (Mycobacterium tuberculosis (strain ATCC 25618 / H37Rv)). Description: Inhibition of Mycobacterium tuberculosis H37Rv DprE1 assessed as increase in trehalose dimycolates at 100 x MIC incubated for 24 hrs using [14C]acetate by TLC based metabolic labelling assay relative to control. The gist of the method: as §1
A short description of data set [9]: Reactivity of compound towards methyl thioglycolate in PBS measured after 48 hrs by LC/MS/MS. The format is physicochemical. The following applies: buffer. The gist of the method: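 Test compound and methyl thioglycolate co-incubated at 37 °C in 50 mM PBS, pH 7.4. The reaction was followed by TLC, and aliquots were injected into LC-MS/MS at set intervals over 48 h. Electrospray positive-ion mass spectra detected MT adducts, and half-life was determined.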

Data set [10] concerns the target T1, Decaprenylphosphoryl-beta-D-ribose oxidase (Mycobacterium tuberculosis (strain ATCC 25618 / H37Rv)). As to the kind of experiment: Inhibition of Mycobacterium tuberculosis H37Rv DprE1 assessed as increase in trehalose dimycolates at 10 x MIC preincubated for 24 hrs using [14C]acetate by TLC based metabolic labelling assay relative to control. In short, it runs like this: as §1

Data set [11] shares this target. Description: Inhibition of Mycobacterium tuberculosis DprE1 expressed in Escherichia coli BL21 (DE3) cells assessed as formation of resorufin using FPR as substrate at 20 uM by Amplex Red hydrogen/peroxidase coupled assay. Details: scale not given: the % may be the effect or the level left.
Data set [12] shares this target. As to the kind of experiment: Covalent binding affinity to Mycobacterium tuberculosis DprE1 assessed as adduct formation by measuring 460 Da shift increase in molecular weight at 100 uM by Mass spectrometry analysis.
Data set [13] has the same target. As to the kind of experiment: Binding affinity to trypsin digested Mycobacterium tuberculosis DprE1 protein assessed as Cys387 adduct formation with 385-NICVDFPIL-393 sequence at 300 uM by measuring retention time by LC/MS analysis.

Structures are written as SMILES. ≈ marks a conversion by molar mass, not a printed value. Calls of active or inactive are those of the source.

The term MIC denotes the lowest concentration that inhibits growth of the organism. As usually defined, the half-life is the time needed for the level to fall by half in the phase considered. Broadly, the IC50 is the concentration needed to halve the response being measured.

Turning to `COC(=O)/C=C/c1cc(C(F)(F)F)cc2c(=O)nc(N3CCN(CC4CCCCC4)CC3)sc12`, the outcome in data set [1] and in data set [8] was inactive. Also, the Retention time in data set [2] turned out to be 43.3 min. In addition, the result in data set [3], in data set [4] and in data set [10] was Active. In data set [5], the MIC is above 20 µM. Moreover, in data set [6], the half-life is 1 h. The IC50 in data set [7] was 1.24 µM. Besides, the result in [9] was Active.

`O=c1nc(N2CCN(CC3CCCCC3)CC2)sc2c(I)cc(C(F)(F)F)cc12`: the MIC in data set [5] stood at 0.63 µM (≈ 0.339 µg/mL). For the same compound, in data set [7], the IC50 turned out to be 2.35 µM.

Consider `N#C/C=C/c1cc(C(F)(F)F)cc2c(=O)nc(N3CCN(CC4CCCCC4)CC3)sc12`, for which the MIC in data set [5] was above 20 µM. Also, the half-life in [6] was 0.2 h. The Activity was below 70% in data set [11] and “Active” in data set [9].

For the compound `NC(=O)CCc1cc(C(F)(F)F)cc2c(=O)nc(N3CCN(CC4CCCCC4)CC3)sc12`, the MIC in data set [5] is above 9 µM. Besides, in [7], the IC50 was 16.7 µM.

As to `COC(=O)CCc1cc(C(F)(F)F)cc2c(=O)nc(N3CCN(CC4CCCCC4)CC3)sc12`, the MIC in data set [5] is above 9 µM. The IC50 in data set [7] turned out to be 5.4 µM.

For `CNC(=O)/C=C/c1cc(C(F)(F)F)cc2c(=O)nc(N3CCN(CC4CCCCC4)CC3)sc12`, the result in data set [1] and in data set [8] was inactive. In addition, the minimal inhibitory concentration (MIC) in data set [5] came to 20 µM (≈ 9.89 µg/mL). For the same compound, in [7], the IC50 came out at 0.39 µM.

On to `C[C@H]1COC2(CCN(c3nc(=O)c4cc(C(F)(F)F)cc([N+](=O)[O-])c4s3)CC2)O1`, for which the result in [1] and in [8] was Active.

Take `CN(C)C(=O)/C=C/c1cc(C(F)(F)F)cc2c(=O)nc(N3CCN(CC4CCCCC4)CC3)sc12`: the MIC in data set [5] was above 20 µM. The half-life in [6] is above 48 h. Also, the IC50 in data set [7] is 1.25 µM. The result in data set [9] was Active.

Take `N#Cc1cc(C(F)(F)F)cc2c(=O)nc(N3CCN(CC4CCCCC4)CC3)sc12`: in [5], the MIC worked out at 0.16 µM (≈ 0.0698 µg/mL). Besides, the half-life in [6] is 12 h. Besides, in data set [7], the IC50 came out at 1.7 µM. Moreover, in [9], the outcome was Active.

As for `N#Cc1ccc2c(=O)nc(N3CCN(CC4CCCCC4)CC3)sc2n1`, the minimum inhibitory concentration (MIC) in [5] was above 12 µM. For the same compound, in data set [7], the 50% inhibitory concentration (IC50) amounted to 7.72 µM.

Consider `O=c1nc(N2CCN(CC3CCCCC3)CC2)sc2c([N+](=O)[O-])cc(C(F)(F)F)cc12` [MACOZINONE], for which the outcome in data set [1] and in data set [8] was Active.

Regarding `O=c1nc(N2CCN(CC3CCCCC3)CC2)sc2c(Br)cc(C(F)(F)F)cc12`, the outcome in [4] and in data set [10] was Active. Moreover, the MIC in data set [5] was determined as 0.16 µM (≈ 0.0785 µg/mL). For the same compound, the IC50 in [7] came out at 1.84 µM.

As to `NC(=O)/C=C/c1cc(C(F)(F)F)cc2c(=O)nc(N3CCN(CC4CCCCC4)CC3)sc12`, the result in [12], in data set [4] and in data set [10] was Active. The outcome in data set [1] and in data set [8] was inactive. The Retention time in data set [13] worked out at 29.3 min. For the same compound, in data set [5], the MIC was determined as 20 µM (≈ 9.61 µg/mL). Further, the half-life in [6] is 10 h. Further, in data set [7], the IC50 amounted to 0.2 µM. Moreover, the outcome in data set [9] was Active.

As for `O=c1nc(N2CCN(CC3CCCCC3)CC2)sc2nc(Cl)ncc12`, the MIC in data set [5] is above 20 µM. In data set [6], the half-life is 4 h. Also, the IC50 in [7] was above 20 µM. Also, the result in data set [9] was Active.

Regarding `O=c1nc(N2CCN(CC3CCCCC3)CC2)sc2c(/C=C/c3ccccn3)cc(C(F)(F)F)cc12`, the MIC in data set [5] was above 20 µM. Further, the Activity in [11] is below 70%.

`N#CCCc1cc(C(F)(F)F)cc2c(=O)nc(N3CCN(CC4CCCCC4)CC3)sc12`: the minimum inhibitory concentration (MIC) in data set [5] was above 9 µM. In addition, the IC50 in data set [7] came out at 13.2 µM.

Take `O=c1nc(N2CCN(CC3CCCCC3)CC2)sc2c(Cl)cc(C(F)(F)F)cc12`: the outcome in data set [4] and in data set [10] was Active. In data set [5], the MIC was determined as 0.03 µM (≈ 0.0134 µg/mL). Besides, the IC50 in data set [7] is 0.92 µM.

For `N#Cc1ncc2c(=O)nc(N3CCN(CC4CCCCC4)CC3)sc2n1`, the MIC in [5] was determined as 6.73 µM (≈ 2.49 µg/mL). In [7], the IC50 is above 20 µM.

Consider `COC(=O)C#Cc1cc(C(F)(F)F)cc2c(=O)nc(N3CCN(CC4CCCCC4)CC3)sc12`, for which the outcome in data set [1] and in data set [8] was inactive. For the same compound, the outcome in data set [4] and in data set [10] was Active. Besides, the MIC in data set [5] worked out at 10 µM (≈ 4.94 µg/mL). Besides, the half-life in [6] is 1.2 h. In [7], the IC50 was determined as 0.14 µM. Moreover, the result in data set [9] was Active.
